Series [1] deals with MCF-10A. Nature of the series: Selectivity index, ratio of IC50 for human MCF10A cells to ratio of IC50 for mouse +SA cells. It is filed as functional. The essentials: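 Index is the IC50 in MCF10A divided by the IC50 in +SA. +SA cells were kept in serum-free DMEM/F12 defined medium and given BSA-conjugated compounds at 0–40 µM (DMSO <0.1%). MCF10A cells were plated at 10×10^4 cells/well and fed compounds in serum-free medium.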

The test system of series [2] is OVCAR-8. Nature of the series: Growth inhibition of human OVCAR8 cells after 48 hrs by sulforhodamine B assay. The series is classed as functional. As to conditions: OVCAR-8, 48 h. The essentials: (§1)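 NCI-60 panel cells grown in RPMI 1640 with 5% FBS and 2 mM L-glutamine, seeded at 5000–40,000 cells/well and preincubated 24 h. Five 10-fold dilutions (0.001–100 µM) from DMSO stocks were added for 48 h at 37 °C. Adherent cells were fixed with cold TCA (10% final) for 60 min at 4 °C, stained with 0.4% SRB, and read at 515 nm. GI50 was set where 100×(T−T0)/(C−T0)=50.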
For orientation: In SRB staining, fixed cells bind dye roughly in proportion to their protein.

The subject of series [3] is SNB-75. Nature of the series: Growth inhibition of human SNB75 cells after 48 hrs by sulforhodamine B assay. It is filed as functional. The note with it: SNB-75, 48 h. In short, it runs like this: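 NCI-60 five-dose screen. Cells were grown in RPMI 1640 with 5% FBS and 2 mM L-glutamine, plated at 5000–40,000 cells/well and incubated 24 h before dosing, with T0 plates TCA-fixed. DMSO stocks were diluted to doses of […] and exposed 48 h at 37 °C, 5% CO2. Cells were fixed with cold TCA (final 10%, 60 min, 4 °C), stained with 0.4% SRB in 1% acetic acid for 10 min, solubilized in 10 mM trizma base and read at 515 nm. GI50 is where 100×(T−T0)/(C−T0)=50.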

Series [4] concerns SK-MEL-28. Description: Growth inhibition of human SK-MEL-28 cells after 48 hrs by sulforhodamine B assay. It is filed as functional. As to conditions: SK-MEL-28, 48 h. In short, it runs like this: as §1
Series [5] concerns SK-MEL-5. Nature of the series: Growth inhibition of human SK-MEL-5 cells after 48 hrs by sulforhodamine B assay. The note with it: SK-MEL-5, 48 h. The series is classed as functional. The essentials:
as §1

In series [6] the test system is MDA-MB-231. Nature of the series: Antimigratory activity against human MDA-MB-231 cells after 24 hrs by wound-healing assay. It is filed as functional, cell-based. As to conditions: MDA-MB-231, 24 h. In short, it runs like this:
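MDA-MB-231 in RPMI 1640 with 10% FBS grown to >95% confluent monolayer, scratched with a pipette tip and washed. Then 24 h exposure in 0.5% serum at five non-toxic concentrations in DMSO, triplicate, DMSO as negative control. Diff Quick fixed and stained; migrated cells counted in ≥3 random 40× fields. IC50 = concentration inhibiting migration of 50% of cells.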

In series [7] the test system is +SA cell. Nature of the series: Antitumor activity against mouse +SA cells allografted in BALB/c mouse assessed as reduction in tumor volume at 0.5 mg, iv administered on day 40 post challenge for 14 days. The series is classed as functional, organism-based. The essentials:
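Female BALB/c mice, 3–4 months old, given 1 × 10^6 +SA cells into the #4 mammary fat pad under ketamine/xylazine. About 40 days later, once tumors were palpable, 0.5 mg in 0.1 mL propylene glycol/DMSO (1:1) by daily tail-vein injection for 14 days; vehicle controls. Caliper volume L×W²/2 and body weight recorded every other day. 14–15 mice/group; ANOVA with Duncan's test.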

Series [8] deals with Mus musculus. Description: Toxicity in BALB/c mouse allografted with mouse +SA cells assessed as body weight change at 0.5 mg, iv administered on day 40 post challenge for 14 days. It is filed as organism-based, +SA cell. As to conditions: in vivo, 336 h. The essentials:
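Female BALB/c mice, 3–4 months old, received 1×10^6 +SA cells in 0.1 mL medium into the #4 mammary fat pad. About 40 days later, once tumors were palpable, daily tail-vein injections began for 14 days: 0.5 mg in 0.1 mL propylene glycol/DMSO (1:1), with vehicle controls. Body weight was recorded every other day, with 14–15 mice per group. Analysis used ANOVA with Duncan's test.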

pIC50: −log10 of the molar value. Active and inactive are the calls of the source. The rule behind the calls is not given here. A value given as a limit tells only on which side of the number the result lay.

From ChEMBL document CHEMBL2380254, “Optimization of tocotrienols as antiproliferative and antimigratory leads” (Eur J Med Chem, 2013) come the findings set out here.

For the molecule `COc1ccc(CCN2COc3c(C)c(C)c4c(c3C2)CC[C@@](C)(CC/C=C(\C)CC/C=C(\C)CCC=C(C)C)O4)cc1OC`, in series [1], the “Ratio IC50” value came out at 0.39.

`CC(C)=CCC/C(C)=C/CC/C(C)=C/CC[C@]1(C)CCc2c3c(cc(C)c2O1)OCN(CCCCCO)C3`: the “Ratio IC50” value in series [1] is recorded as 6.57. Also, the GI50 – broadly, the concentration giving 50% growth inhibition – was found to be 6.39 µM in series [2], 4.03 µM in series [3] and 5890 nM in series [4].

As to `CC(C)=CCC/C(C)=C/CC/C(C)=C/CC[C@]1(C)CCc2c3c(cc(C)c2O1)OCN(CCCCCCO)C3`, the “Ratio IC50” value in series [1] was found to be 1.92. Also, the GI50 in series [2] amounted to 4.45 µM; in series [3], 3.14 µM; in series [4], 2010 nM; in series [5] it was 2500 nM. Besides, in series [6], the pIC50 (commonly the IC50 on a negative log10 scale, so that one unit is a factor of ten) is 5.82.

Turning to `CC(C)=CCC/C(C)=C/CC/C(C)=C/CC[C@]1(C)CCc2c3c(c(C)c(C)c2O1)OCN(CCc1ccc(O)cc1)C3`, the “Ratio IC50” value in series [1] amounted to 5.67. In series [6], the pIC50 is 5.35.

For the molecule `CC(C)=CCC/C(C)=C/CC/C(C)=C/CC[C@]1(C)CCc2cc(O)c(C)c(C)c2O1` [GAMMA-TOCOTRIENOL], in series [1], the “Ratio IC50” value was 1.1. Besides, in series [7], the outcome was inactive. For the same molecule, the Activity result in series [8] is “Non-toxic”. In addition, the pIC50 in series [6] was below 4.40.

As to `COc1ccc(CCN2COc3cc(C)c4c(c3C2)CC[C@@](C)(CC/C=C(\C)CC/C=C(\C)CCC=C(C)C)O4)cc1OC`, the GI50 was determined as 2.2 µM in series [2], 1.2 µM in series [3] and 1750 nM in series [4].

As for `CC(C)=CCC/C(C)=C/CC/C(C)=C/CC[C@]1(C)CCc2c3c(c(C)c(C)c2O1)OCN(CCCCCCO)C3`, the concentration for 50% growth inhibition (GI50) turned out to be 3.06 µM in series [2], 2.46 µM in series [3], 2760 nM in series [4] and 2880 nM in series [5].

For `COc1ccc(CCNCc2c(O)c(C)c(C)c3c2CC[C@@](C)(CC/C=C(\C)CC/C=C(\C)CCC=C(C)C)O3)cc1OC`, the outcome in series [7] was Active. Also, the Activity entry in series [8] is listed as “Non-toxic”.

`CC(C)=CCC/C(C)=C/CC/C(C)=C/CC[C@]1(C)CCc2c3c(cc(C)c2O1)OCN(CCCCCCCCCCO)C3` showed a negative-log IC50 (pIC50) in series [6] of 5.14.

Consider `CC(C)=CCC/C(C)=C/CC/C(C)=C/CC[C@]1(C)CCc2c3c(cc(C)c2O1)OCN(CCc1ccc(O)cc1)C3`, for which the “Ratio IC50” value in series [1] came to 2.09. For the same molecule, the 50% growth inhibitory concentration (GI50) in series [2] came out at 5.84 µM; in series [3], 4.74 µM; in series [4], 5590 nM; in series [5] it was 5420 nM. In series [6], this molecule had a pIC50 of 5.62.

Turning to `CC(C)=CCC/C(C)=C/CC/C(C)=C/CC[C@]1(C)CCc2c3c(cc(C)c2O1)OCN(CCCCO)C3`, the “Ratio IC50” value in series [1] is 2.34. Besides, the GI50 in series [5] was determined as 14500 nM. Moreover, the pIC50 in series [6] was 5.66.

Regarding `CC(C)=CCC/C(C)=C/CC/C(C)=C/CC[C@]1(C)CCc2c3c(cc(C)c2O1)OCN(CCCCCCCCO)C3`, in series [1], the “Ratio IC50” value was 2.15. Further, the GI50 in series [2] was 4.46 µM; in series [3] it was 4.11 µM; in series [4], 3430 nM; in series [5], 2760 nM. The molecule also gave a pIC50 in series [6] of 5.31.

On to `CC(C)=CCC/C(C)=C/CC/C(C)=C/CC[C@]1(C)CCc2c3c(cc(C)c2O1)OCN(C1CCN(Cc2ccccc2)CC1)C3`, for which the 50% growth inhibitory concentration (GI50) in series [2] amounted to 1.4 µM; in series [3], 1.67 µM; in series [4] it was 2010 nM.

Regarding `CC(C)=CCC/C(C)=C/CC/C(C)=C/CC[C@]1(C)CCc2c3c(c(C)c(C)c2O1)OCN(CCCCCO)C3`, the “Ratio IC50” value in series [1] was found to be 5.24. Also, the values for the GI50 in series [2], in series [3] and in series [4] were 6.39 µM, 4.03 µM and 5890 nM, respectively.

As for `CC(C)=CCC/C(C)=C/CC/C(C)=C/CC[C@]1(C)CCc2c3c(c(C)c(C)c2O1)OCN(CCCCCCCCO)C3`, the “Ratio IC50” value in series [1] was 1.43. For the same molecule, the GI50 amounted to 2.67 µM in series [2], 2.38 µM in series [3], 2620 nM in series [4] and 2900 nM in series [5]. Besides, in series [6], the pIC50 is 5.33.

On to `CC(C)=CCC/C(C)=C/CC/C(C)=C/CC[C@]1(C)CCc2c3c(c(C)c(C)c2O1)OCN(CCCCO)C3`, for which the GI50 in series [2] was above 10 µM; in series [3] it was 9.35 µM; in series [4], above 10000 nM; in series [5] it was above 10000 nM. In addition, in series [6], the negative logarithm of the IC50 (pIC50) was 4.97.

Regarding `CC(C)=CCC/C(C)=C/CC/C(C)=C/CC[C@]1(C)CCc2c3c(cc(C)c2O1)OCN(CCCO)C3`, in series [1], the “Ratio IC50” value was 3.61. Also, the GI50 turned out to be 1.95 µM in series [2], 1.29 µM in series [3] and 1780 nM in series [4]. Besides, the pIC50 in series [6] was 5.22.
